Columns and labels:
D(4) dopamine receptor [1] = biological target: T1, D(4) dopamine receptor (Homo sapiens, UniProt P21917); assay: Ability to displace [3H]spiperone radioligand from cloned human Dopamine receptor D4 in CHO cells; assay type: cell-based
T1 sequence (P21917 whole entry): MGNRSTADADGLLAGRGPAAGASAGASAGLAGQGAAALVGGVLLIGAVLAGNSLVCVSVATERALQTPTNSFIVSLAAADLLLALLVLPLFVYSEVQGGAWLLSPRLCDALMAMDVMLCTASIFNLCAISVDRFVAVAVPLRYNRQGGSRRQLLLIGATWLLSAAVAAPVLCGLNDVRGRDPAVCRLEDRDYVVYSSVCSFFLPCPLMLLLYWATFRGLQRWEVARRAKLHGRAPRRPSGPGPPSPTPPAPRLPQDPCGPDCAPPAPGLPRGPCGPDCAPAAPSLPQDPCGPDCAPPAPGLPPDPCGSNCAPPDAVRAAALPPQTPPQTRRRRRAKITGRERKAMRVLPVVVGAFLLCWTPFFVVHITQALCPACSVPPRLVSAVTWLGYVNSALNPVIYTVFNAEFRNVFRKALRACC

D(3) dopamine receptor = D(3) dopamine receptor (Homo sapiens, UniProt P35462); assay: Ability to displace [3H]spiperone radioligand from cloned human Dopamine receptor D3 in CHO cells; assay type: cell-based
Method in brief: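 Human D3 receptor stably expressed in CHO cells, membranes labelled with [3H]spiperone in a competition format.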

D(1A) dopamine receptor = D(1A) dopamine receptor (Bos taurus, UniProt Q95136); assay: Ability to displace [3H]SCH-23,390 radioligand from bovine Dopamine receptor D1
D(2) dopamine receptor [2] = biological target: T2, D(2) dopamine receptor (Homo sapiens, UniProt P14416); assay: Ability to displace [3H]spiperone radioligand from cloned human Dopamine receptor D2 in CHO cells; assay type: cell-based
D(2) dopamine receptor [3] = biological target: T2, D(2) dopamine receptor; assay: Ability to displace […] radioligand from cloned human Dopamine receptor D2 in CHO cells; assay type: cell-based
[4] = biological target: 5-hydroxytryptamine receptor 2A (Sus scrofa, UniProt P50129); assay: Ability to displace [3H]-Ketanserin radioligand from porcine 5-hydroxytryptamine 2A receptor
D(4) dopamine receptor [5] = biological target: T1, D(4) dopamine receptor; assay: Effective concentration of compound required against human Dopamine D4.2 receptor; assay type: functional
[6] = biological target: T3, D(4) dopamine receptor (Homo sapiens) (UniProt P21917)
T3 sequence (whole entry): T1 sequence (P21917 whole entry)

5-hydroxytryptamine receptor 2A, sequence (P50129 whole entry): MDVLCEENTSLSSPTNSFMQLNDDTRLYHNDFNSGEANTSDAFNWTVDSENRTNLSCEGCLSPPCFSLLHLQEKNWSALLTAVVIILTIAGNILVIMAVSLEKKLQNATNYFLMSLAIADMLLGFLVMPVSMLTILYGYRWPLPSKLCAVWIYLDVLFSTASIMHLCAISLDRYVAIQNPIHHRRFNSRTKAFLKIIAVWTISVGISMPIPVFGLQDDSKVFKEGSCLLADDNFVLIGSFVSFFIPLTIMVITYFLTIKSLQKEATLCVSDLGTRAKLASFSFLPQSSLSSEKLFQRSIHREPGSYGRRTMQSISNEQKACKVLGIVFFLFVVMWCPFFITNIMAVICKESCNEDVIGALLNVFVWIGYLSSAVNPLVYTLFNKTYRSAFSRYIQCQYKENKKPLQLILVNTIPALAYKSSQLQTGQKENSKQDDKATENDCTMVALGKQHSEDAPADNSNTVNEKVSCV
T2 sequence (P14416 whole entry): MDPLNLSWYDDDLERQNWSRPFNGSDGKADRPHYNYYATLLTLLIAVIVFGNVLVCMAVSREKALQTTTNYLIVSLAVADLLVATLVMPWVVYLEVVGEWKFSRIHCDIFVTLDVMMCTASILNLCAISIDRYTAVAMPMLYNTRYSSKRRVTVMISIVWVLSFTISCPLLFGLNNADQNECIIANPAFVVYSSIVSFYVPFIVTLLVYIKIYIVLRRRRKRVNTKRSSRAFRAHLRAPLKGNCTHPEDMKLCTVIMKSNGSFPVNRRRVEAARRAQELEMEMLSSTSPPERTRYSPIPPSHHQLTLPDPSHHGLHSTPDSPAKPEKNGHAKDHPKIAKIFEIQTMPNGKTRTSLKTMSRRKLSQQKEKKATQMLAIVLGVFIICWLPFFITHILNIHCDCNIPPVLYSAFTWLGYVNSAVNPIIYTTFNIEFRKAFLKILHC
D(1A) dopamine receptor, sequence (Q95136 whole entry): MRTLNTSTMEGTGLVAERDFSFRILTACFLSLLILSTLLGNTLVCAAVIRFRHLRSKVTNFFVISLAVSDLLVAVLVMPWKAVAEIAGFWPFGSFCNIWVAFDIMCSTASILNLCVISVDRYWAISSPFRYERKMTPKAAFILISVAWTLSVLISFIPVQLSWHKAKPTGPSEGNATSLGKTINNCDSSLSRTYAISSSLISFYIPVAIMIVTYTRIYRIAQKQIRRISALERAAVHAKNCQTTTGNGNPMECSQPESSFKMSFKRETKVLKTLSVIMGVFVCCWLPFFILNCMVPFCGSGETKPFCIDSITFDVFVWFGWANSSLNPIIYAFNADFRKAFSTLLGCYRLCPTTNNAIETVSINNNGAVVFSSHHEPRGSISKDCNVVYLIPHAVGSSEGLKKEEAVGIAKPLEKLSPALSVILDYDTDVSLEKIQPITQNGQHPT
D(3) dopamine receptor, sequence (P35462 whole entry): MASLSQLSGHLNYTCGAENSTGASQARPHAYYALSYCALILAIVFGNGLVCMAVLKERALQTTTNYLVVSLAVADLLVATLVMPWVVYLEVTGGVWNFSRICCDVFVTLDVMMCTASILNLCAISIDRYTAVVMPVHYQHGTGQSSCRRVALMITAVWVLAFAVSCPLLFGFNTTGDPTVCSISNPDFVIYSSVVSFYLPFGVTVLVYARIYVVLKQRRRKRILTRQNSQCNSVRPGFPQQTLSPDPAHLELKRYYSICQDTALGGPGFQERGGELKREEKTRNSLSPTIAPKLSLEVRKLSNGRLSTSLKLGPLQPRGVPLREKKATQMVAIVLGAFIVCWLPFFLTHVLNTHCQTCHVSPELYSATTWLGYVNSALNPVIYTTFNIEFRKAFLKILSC

| SMILES | Ki (D(4) dopamine receptor [1]) | Ki (D(3) dopamine receptor) | Ki (D(1A) dopamine receptor) | Ki (D(2) dopamine receptor [2]) | Ki (D(2) dopamine receptor [3]) | Ki [4] | EC50 (D(4) dopamine receptor [5]) | EC50 [6] |
| --- | --- | --- | --- | --- | --- | --- | --- | --- |
| C(#Cc1c[nH]c(CN2CCN(c3ccccc3)CC2)c1)c1ccccc1 | 0.083 µM | 0.67 µM | 2.7 µM | 0.55 µM | 0.76 µM |  |  |  |
| c1ccc(N2CCN(Cc3ccc[nH]3)CC2)cc1 | 0.1 µM | 0.57 µM | 5.4 µM | 3 µM | 3.1 µM |  |  |  |
| N#Cc1c[nH]c(CN2CCN(c3ccccc3)CC2)c1 | 0.021 µM | 1.8 µM | 4.6 µM | 8 µM | 3.7 µM | 0.61 µM | 0.0056 µM |  |
| N#Cc1cc(CN2CCN(c3ccccc3)CC2)c[nH]1 | 0.018 µM | 0.72 µM | 1.2 µM | 3.4 µM | 2.4 µM | 0.45 µM |  | 0.0078 µM |
| c1ccc(-c2c[nH]c(CN3CCN(c4ccccc4)CC3)c2)cc1 | 0.012 µM | 0.54 µM | 2.1 µM | 0.17 µM | 0.23 µM | 1.3 µM | 0.0068 µM |  |
| C#Cc1c[nH]c(CN2CCN(c3ccccc3)CC2)c1 | 0.0059 µM | 0.85 µM | 2 µM | 0.58 µM | 0.77 µM | 0.38 µM | 0.0019 µM |  |
